We go through 17 compounds from ChEMBL document CHEMBL5131498, “Synthesis and biological evaluation of orally active prodrugs and analogs of para-aminosalicylic acid (PAS)” (Eur J Med Chem, 2022).

In brackets after ≈: the same amount, converted by molar mass.

Data set [1] is described as follows: Metabolic stability in human plasma assessed as parent compound remaining at 1 ug/ml measured after 2 hrs by LC-MS/MS analysis. It is filed as ADME, cell-free. As to conditions: at 1 µg/mL, read-out: Stability. The procedure, abridged:
(§1)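 Compound at 1 μg/mL final (from 20 μg/mL DMSO stock; 5% DMSO) incubated in K2EDTA plasma (female CD-1 mouse or human) at 37 °C with shaking. Aliquots quenched in 1:1 MeCN/MeOH with verapamil; parent and released PAS measured by high-resolution LC-MS/MS; percent parent remaining versus initial concentration at 120 min.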

A short description of data set [2]: AUC in CD-1 mouse plasma assessed as para-aminosalicylic acid AUC at 25 mg/kg, po administered as single dose and measured up to 5 hrs by LC-MS/MS analysis. It is filed as ADME, organism-based. Set-up: dose 25 mg/kg, time < 5 hrs, route po. As to conditions: in vivo. Summed up: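 Female CD-1 mice (n = 2) dosed once by oral gavage at 25 mg/kg in 5% dimethylacetamide:60% PEG 300:35% (5% dextrose in water). Lateral tail-vein blood into K2EDTA at 0.5, 1, 3, 5 h; plasma analysed by LC-MS/MS after MeCN precipitation with internal standard; AUC over 5 h by non-compartmental fit.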

A short description of data set [3]: Metabolic stability in CD-1 mouse plasma assessed as parent compound remaining at 1 ug/ml measured after 2 hrs by LC-MS/MS analysis. The data set is classed as ADME, cell-free. Particulars: at 1 µg/mL, read-out: Stability. Summed up: as §1
In data set [4] the test system is Mycobacterium tuberculosis. The experiment in a line: Antimycobacterial activity against drug susceptible Mycobacterium tuberculosis H37Rv assessed as inhibition of bacterial growth measured after 2 weeks by microbroth dilution method. The data set is classed as functional. As to conditions: 336 h. The procedure, abridged:
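Diluted 1000-fold into 96-well plates with 2-fold serial compound dilutions and incubated at 37 °C for 2 weeks. Growth scored by mirror at 1 and 2 weeks. MIC is the lowest concentration completely inhibiting growth; tested in duplicate. DMSO, isoniazid and linezolid served as controls.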

The subject of data set [5] is Mycobacterium tuberculosis. The experiment in a line: Antimycobacterial activity against Mycobacterium tuberculosis H37Rv assessed as inhibition of bacterial growth measured after 10 days by microbroth dilution method. Particulars: 240 h, time 10 day. It is filed as functional.
Data set [6] can be described thus: Ratio of compound AUC to para-aminosalicylic acid AUC in CD-1 mouse. It is filed as ADME. As to conditions: in vivo.
The nature of data set [7]: AUC in CD-1 mouse plasma assessed as para-aminosalicylic acid AUC at 25 mg/kg, po administered as single dose and measured up to 24 hrs by LC-MS/MS analysis. It is filed as ADME, organism-based. Set-up: dose 25 mg/kg, time < 24 hrs, route po. As to conditions: in vivo.
Data set [8] can be described thus: AUC in CD-1 mouse plasma assessed as para-aminosalicylic acid AUC at 10 mg/kg, po administered as single dose and measured up to 5 hrs by HPLC-MS/MS analysis. More on the design: time < 5 hrs, dose 10 mg/kg, route po. As to conditions: in vivo. It is filed as ADME, organism-based. The procedure, abridged: (§2)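 Snapshot PK: single oral gavage at 10 mg/kg in 5% dimethylacetamide:60% PEG 300:35% (5% dextrose in water) solution to female CD-1 mice (n = 2). Tail-vein blood (K2EDTA) at 0.5, 1, 3, 5 h; plasma protein-precipitated in MeCN with internal standard, prodrug and released PAS quantified by LC-MS/MS; AUC by non-compartmental analysis.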

A short description of data set [9]: AUC in CD-1 mouse at 25 mg/kg, po administered as single dose and measured up to 24 hrs by LC-MS/MS analysis. It is filed as ADME, organism-based. More on the design: dose 25 mg/kg, time < 24 hrs, route po. Particulars: in vivo. Summed up:
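Female CD-1 mice (n = 3) given a single oral gavage dose of 25 mg/kg as a 0.5% CMC/0.5% Tween 80 suspension. Tail-vein blood was drawn at 0.5, 1, 3, 5, 7 and 24 h into K2EDTA and plasma stored at −80 °C. Only PAS was quantified, by LC-MS/MS after MeCN precipitation.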

Data set [10] can be described thus: AUC in CD-1 mouse at 10 mg/kg, po administered as single dose and measured up to 5 hrs by LC-MS/MS analysis. The data set is classed as ADME, organism-based. More on the design: dose 10 mg/kg, time < 5 hrs, route po. Particulars: in vivo. Summed up: as §2

Turning to `CC(OC(=O)c1ccc(N)cc1O)OC(=O)C(C)(C)C` (centres undefined), the remaining at 2 h, 1 ug/ml in data set [1] and in data set [3] was 0% in each case. Further, in [2], the AUC turned out to be 190 ng·h/mL.
On to `Nc1ccc(C(=O)O)c(O)c1` [AMINOSALICYLIC ACID], for which the MIC90 was 0.2 µM (≈ 0.0306 µg/mL) in [4] and 0.5 µM (≈ 0.0766 µg/mL) in [5]. Moreover, in data set [6], the “Ratio AUC” value is reported as 1. In addition, the AUC in data set [7] worked out at 3400 ng·h/mL; in [8] it was 380 ng·h/mL.
Take `CCOC(=O)c1cc(F)c(N)cc1O`: the MIC90 in data set [5] is above 128 µM. Further, in data set [6], the “Ratio AUC” value was 0.02.
In the case of `Cl.Nc1ccc(C(=O)O)c(O)c1F`, the MIC90 in [5] amounted to 32 µM. In addition, in [6], the “Ratio AUC” value is given as 1.9. Further, the AUC in data set [9] stood at 4000 ng·h/mL.
`CNc1ccc(C(=O)OC)c(O)c1`: in [10], the AUC at 5 h is 78 ng·h/mL. Further, the remaining at 2 h, 1 ug/ml in data set [1] turned out to be 96%; in data set [3] it was 90%.
On to `CC(C)OC(=O)c1ccc(N)cc1O`, for which, in [5], the MIC90 was above 128 µM. Besides, the “Ratio AUC” value in data set [6] was determined as 0.6. The compound also gave an exposure (AUC) at 5 h in data set [10] of 230 ng·h/mL. Besides, the remaining at 2 h, 1 ug/ml in [1] worked out at 93%; in data set [3], 94%.
With `CC(C)OC(=O)OCOC(=O)c1ccc(N)cc1O`, the remaining at 2 h, 1 ug/ml in data set [1] and in [3] was 0% in each case. Moreover, the AUC in [8] is 19 ng·h/mL.
For `Nc1cc(O)c(C(=O)O)cc1F`, the MIC90 in data set [4] came out at 6.3 µM (≈ 1.08 µg/mL); in [5], 8 µM (≈ 1.37 µg/mL). Besides, in [6], the “Ratio AUC” value stood at 4.9. In addition, the AUC in data set [9] came out at 10000 ng·h/mL.
As to `Cl.Nc1cc(O)c(C(=O)O)c(F)c1`, in data set [5], the MIC90 amounted to 64 µM. The “Ratio AUC” value in data set [6] was 1.2. The compound further showed an area under the curve (AUC) in data set [9] of 2400 ng·h/mL.
Take `Cc1oc(=O)oc1COC(=O)c1ccc(N)cc1O`: the remaining at 2 h, 1 ug/ml in data set [1] and in data set [3] was 0% throughout. Besides, the AUC in data set [2] came out at 250 ng·h/mL.
Turning to `CC(=O)NC[C@H]1CN(c2ccc(N3CCOCC3)c(F)c2)C(=O)O1` [LINEZOLID], the MIC90 in data set [4] stood at 0.7 µM (≈ 0.236 µg/mL).
Regarding `CNc1ccc(C(=O)O)c(O)c1`, in data set [5], the MIC90 is above 128 µM. Also, the “Ratio AUC” value in [6] was 59. The AUC in data set [9] was 130000 ng·h/mL.
For `[N-]=[N+]=Nc1ccc(C(=O)O)c(O)c1`, in [5], the MIC90 worked out at 128 µM (≈ 22.9 µg/mL). For the same compound, the “Ratio AUC” value in data set [6] turned out to be 430. Besides, the area under the curve (AUC) in data set [9] came to 900000 ng·h/mL.
With `COC(=O)c1ccc(N)cc1O`, in data set [5], the MIC90 was found to be 64 µM (≈ 10.7 µg/mL). Moreover, the “Ratio AUC” value in data set [6] came to 0.2. Besides, the area under the curve (AUC) at 5 h in [10] was determined as 1700 ng·h/mL. Moreover, the remaining at 2 h, 1 ug/ml in data set [1] is 94%; in data set [3] it was 84%. For the same compound, the AUC in [8] turned out to be 53 ng·h/mL.
`CCOC(=O)c1ccc(N)cc1O`: the MIC90 in [5] came to 2 µM (≈ 0.362 µg/mL). In addition, the “Ratio AUC” value in data set [6] amounted to 0.1. For the same compound, in [10], the AUC at 5 h worked out at 44 ng·h/mL. Further, the remaining at 2 h, 1 ug/ml worked out at 94% in data set [1] and 92% in [3].
Regarding `CC(C)OC(=O)OC(C)OC(=O)c1ccc(N)cc1O` (centres undefined), the remaining at 2 h, 1 ug/ml in data set [1] stood at 24%; in [3] it was 0%. The AUC in data set [8] was found to be 190 ng·h/mL.
With `CC(C)(C)C(=O)OCOC(=O)c1ccc(N)cc1O`, the values for the AUC in data set [7] and in data set [8] were 300 ng·h/mL and 460 ng·h/mL, respectively. Moreover, the results for the remaining at 2 h, 1 ug/ml in data set [1] and in data set [3] were 15% and 0%, respectively.
